Published values from different studies.
pIC50: −log10 of the molar value.
Target: Cytochrome P450 2C19 (CYP2C19, Homo sapiens, UniProt P33261)
Read-out: enzyme activity
Mode: inhibitor

Compound	assay	system	conditions	pIC50
C[C@H]1CN(c2n[nH]c3nc(N[C@H]4CC[C@H](NS(=O)(=O)CCC(F)(F)F)CC4)ncc23)CCO1				< 4.00
Nc1nc(N)c2nc(CNc3ccc(C(=O)c4ccccc4)cc3)cnc2n1	luciferase			4.60
Cc1cc2c(F)c(Oc3ncnn4cc(OC[C@@H](C)O)c(C)c34)ccc2[nH]1	fluorescence		15 min	5.44
COc1ccc2cc3[n+](cc2c1OC)CCc1cc2c(cc1-3)OCO2				< 5.00
C=CC(=O)Nc1cc(Nc2nccc(Nc3cc(Cl)c(F)cc3C(C)(C)O)n2)c(OC)cc1N1CC[C@@H](N(C)C)C1		human, liver microsomes		< 4.52
CC(CN1c2ccccc2Sc2ccccc21)N(C)C (stereo not drawn)	fluorescence			4.39
COc1ccc2c(Cc3ccccc3F)c3n(c(=O)c2c1OC)CCc1cc2c(cc1-3)OCO2				5.33
CC1=CC(=O)C(C(C)C)=CC1=O	fluorescence		pH 7.4	5.44
CCOC(=O)C1CCN(C(=O)c2ccc(N(CC)Cc3cnc4nc(N)nc(N)c4n3)cc2)CC1	luciferase			5.17
COc1ccn2c(Nc3ccccc3F)c(-c3ccncn3)nc2c1				6.03
CCC(C)(C)C(=O)O[C@H]1C[C@@H](C)C=C2C=C[C@H](C)[C@H](CC[C@@H](O)C[C@@H](O)CC(=O)O)[C@H]21	fluorescence			< 4.00
Nc1nc(N)c2nc(CNc3ccc(C(=O)NCCc4ccccc4)cc3)cnc2n1	luciferase			4.82
